Most compounds without a hit are left out; they make up all but 2.6% or so of the library.
Platelet DG rel = platelet dense granule release activity; human platelet-rich plasma, SFLLRN dense granule ATP release, luminescence; inhibition, %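 (compounds screened at 7.5 µM in platelet-rich plasma)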; hit rate 0.22% among 300,000; AID 1663;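 active = mean replicate score, as percent of positive control, at or above 50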
SENP8 block-1 = inhibitors of human SENP8 protease; hit rate 0.64% among 360,000; inhibition, % at 20 µM; AID 602440; recombinant SENP8, Nedd8 substrate fluorescence; in the data active = inhibition mostly above about 40%, no sharp cut-off; inactive = mostly below about 27%
SENP7 inh = inhibitors of human SENP7 protease; recombinant SENP7, Z-RLRGG-aminoluciferin luminescence, 40 min; inhibition, % at 5 µM; hit rate 1.5% among 330,000; AID 434973;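 active = inhibition above about 50% at the single test dose, limit read from the data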
Target sequence (Q9BQF6 706-1050 limits assumed): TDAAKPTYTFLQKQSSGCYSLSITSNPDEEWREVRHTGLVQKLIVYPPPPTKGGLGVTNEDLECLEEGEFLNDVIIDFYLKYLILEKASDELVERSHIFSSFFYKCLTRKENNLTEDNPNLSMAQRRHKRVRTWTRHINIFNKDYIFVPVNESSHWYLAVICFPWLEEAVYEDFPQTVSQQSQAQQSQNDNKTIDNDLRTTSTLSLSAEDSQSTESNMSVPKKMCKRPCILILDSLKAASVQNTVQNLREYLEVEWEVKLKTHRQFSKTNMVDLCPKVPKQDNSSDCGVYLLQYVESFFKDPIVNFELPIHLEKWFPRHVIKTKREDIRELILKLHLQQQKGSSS
SENP8 block-2 = blocks the human protease SENP8; Q96LD8; purified SENP8, Z-RLRGG-aminoluciferin cleavage, luminescence; inhibition, % at 10 µM; hit rate 1.2% among 330,000; AID 2540; in the data active = inhibition above about 50%
SENP1 inh = blocks the human SENP1 SUMO protease catalytic domain; Q9P0U3; hit rate 0.21% among 360,000; AID 624204; inhibition, % at 10 µM; recombinant SENP1 catalytic domain, CyPet-SUMO1-YPet FRET cleavage;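 active = inhibition at least 30% at 10 µM, raw YFP signal under a set limit, fluorescence ratio 0.5 to 1.5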
Target sequence (Q9P0U3 419-644 limits assumed): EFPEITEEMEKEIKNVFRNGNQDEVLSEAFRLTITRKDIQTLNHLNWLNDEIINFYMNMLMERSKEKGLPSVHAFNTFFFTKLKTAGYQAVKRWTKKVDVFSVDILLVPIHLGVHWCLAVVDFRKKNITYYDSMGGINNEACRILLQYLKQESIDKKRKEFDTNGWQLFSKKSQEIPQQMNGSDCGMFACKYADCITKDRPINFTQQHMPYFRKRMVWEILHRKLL
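Material: hSENP1 catalytic domain, recombinant; medium: Tris pH 8 with BME, BSA, NP40 and catalase; compound: single concentration of 10 µM compound, 0.5% DMSO final; technique: FRET read of cyan and yellow fluorescence; timing: 50 min enzyme reaction, room temperature, light-protected; reagent: SFCypet-SUMO1-SFYpet substrate at 25 nM; control set: no-enzyme low, enzyme-DMSO high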
SENP6 block = inhibitors of human SENP6 protease; Q9GZR1; Recombinant SENP6 catalytic domain, aminoluciferin luminescence; inhibition, % at 10 µM; hit rate 1.8% among 330,000; AID 2599;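 active = inhibition above about 50% at the single tested dose, limit read from the data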
SENP8 confirm = confirmation of human SENP8 protease inhibitors; shares compounds with SENP7 inh; Recombinant SENP8, Z-RLRGG-aminoluciferin luminescence, 60 min; inhibition, % at 12.5 µM; hit rate 40% among 6,200;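 active = mean inhibition across replicates above about 50%, limit read from the data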
SENP6 confirm = human SENP6 inhibition, confirmed. shares compounds with SENP7 inh. recombinant SENP6, Z-RLRGG-aminoluciferin luminescence. hit rate 58% among 6,200. inhibition, % at 12.5 µM
SENP7 confirm = confirmation of human SENP7 protease inhibitors. shares compounds with SENP7 inh. recombinant SENP7, Z-RLRGG-aminoluciferin luminescence, 40 min. inhibition, % at 12.5 µM. hit rate 69% among 6,200. AID 488917
Casp3 SENP sel = caspase-3 inhibition (SENP selectivity assay). shares compounds with SENP7 inh. purified caspase-3, Z-DEVD-aminoluciferin luminescence, 60 min. inhibition, % at 12.5 µM. hit rate 60% among 6,200;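 active = mean inhibition above about 50%, limit read from the data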
SENP luc ctr = interferes with luciferase luminescence in SENP counter-screen | shares compounds with SENP7 inh | Pre-incubated SENP8/Z-RLRGG-aminoluciferin, luciferase luminescence interference | inhibition, % at 12.5 µM | hit rate 39% among 6,200 | AID 488919;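 active = mean inhibition above about 50% when retested at one dose, limit read from the data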
Hits are given with their value; . = inactive; / = no result shown.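 The calls were made as follows, unless noted: active = mean inhibition above about 50% in the one-dose retest (limit read from the data); inactive = the rest.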

SMILES	Platelet DG rel	SENP8 block-1	SENP7 inh	SENP8 block-2	SENP1 inh	SENP6 block	SENP8 confirm	SENP6 confirm	SENP7 confirm	Casp3 SENP sel	SENP luc ctr
O=C(NCc1ccncc1)[C@@H]1CCCN1C(=O)[C@@H]1CCCN1	/	.	/	/	.	/	/	/	/	/	/
COc1ccc(S(=O)(=O)NC(=O)C2(C)CCN2C(=O)Cc2cc(C)cc(C)c2)cc1 (stereo not given)	/	.	/	/	.	/	/	/	/	/	/
COc1cc2c(cc1OC)-c1cc3ccc4c(c3c[n+]1CC2)OCO4	.	.	.	.	.	50	.	.	.	.	.
O=Cc1ccccc1-c1cn(CCCOCc2ccccc2)nn1	.	.	.	.	.	.	/	/	/	/	/
CCS(=O)(=O)c1ccc2oc(Nc3ccccc3C)nc2c1	.	.	79	69	.	81	82	81	97	92	84
C[C@@H]1O[C@H](C2CCCC2)CC2=C1C(=O)OC(C)(C)O2	/	.	/	/	.	/	/	/	/	/	/
Cc1ccccc1N=Nc1c(C)[nH]n(C(N)=S)c1=O	.	.	.	60	.	82	.	.	.	.	.
O=C(Nc1ccc(F)cc1F)c1noc2c1CCC2	.	.	53	.	.	.	.	.	77	69	.
O=C(Nc1ccc2c(c1)OCCO2)Nc1ccc2c(c1)OCO2	.	.	72.1	53.4	.	70.9	65.2	63.8	86.0	72.2	.
CC(NC(=O)c1ccccc1)c1nnc(SCC(=O)NC2CCCC2)n1C (stereo not given)	.	.	.	.	.	.	/	/	/	/	/
Cc1ccc(SCc2nc(-c3ccccn3)no2)cc1	.	.	.	.	.	.	/	/	/	/	/
O=C(Nc1ccc2c(c1)OCO2)c1cnc(Cl)c(Cl)c1	/	.	61	.	.	59	.	52	85	69	.
N#CC1(NC(=O)CSc2nncn2-c2ccccc2F)CCCC1	/	.	.	.	.	.	/	/	/	/	/
Cc1ccc(N2C(=O)Nc3ccccc3S2(=O)=O)cc1Cl	.	.	.	.	.	.	/	/	/	/	/
Cc1ccc(Nc2cc(=O)oc3ccccc23)c(C)c1	.	.	.	.	.	.	/	/	/	/	/
COc1ccc(S(=O)(=O)N2CCC[C@H]2C(=O)N2CCC[C@H]2C(=O)NCc2ccccn2)cc1C	/	.	/	/	.	/	/	/	/	/	/
Cc1ccc(-c2cc3nc(C)cc(NCc4ccco4)n3n2)cc1	.	.	92.1	74.3	.	80.6	.	.	60.9	63.2	.
Cc1ccc2[nH]c(O)c(N=Nc3ccccc3C)c2c1	.	.	.	.	.	.	/	/	/	/	/
CNS(=O)(=O)c1cccc(C(=O)OCc2csc(-c3ccccc3)n2)c1	.	.	.	.	.	.	/	/	/	/	/
CS(=O)(=O)N1Cc2cc(C(=O)NCC3CCCCC3)nc(-c3cccc(-c4cccnc4)c3)c2[C@H]1CCO	/	.	/	/	.	/	/	/	/	/	/
C/C(CC(=O)Nc1ccccn1)=N\NC(=O)C(=O)Nc1cccc(C)c1	.	.	.	.	.	.	/	/	/	/	/
CC1C(=O)C(C)C(c2cc(Br)ccc2O)NC1c1cc(Br)ccc1O (stereo not given)	/	.	/	/	.	/	/	/	/	/	/
Cc1ccc(NC2=CC(=O)C(=O)c3ccccc32)cc1	.	.	.	55	.	66	.	66	.	.	.
COc1ccccc1NC(=O)COC(=O)c1c[nH]c(=O)[nH]c1=O	.	.	.	.	.	.	/	/	/	/	/
O=c1c(-c2ccc3c(c2)OCCO3)coc2cc(O)cc(O)c12	.	.	58	50	.	67	76	73	89	58	70
SMILES	Platelet DG rel	SENP8 block-1	SENP7 inh	SENP8 block-2	SENP1 inh	SENP6 block	SENP8 confirm	SENP6 confirm	SENP7 confirm	Casp3 SENP sel	SENP luc ctr
COc1cc(C(O)c2nc(-c3cccc4cccnc34)cs2)ccc1F (stereo not given)	/	.	/	/	.	/	/	/	/	/	/
COc1ccc(-c2cc3ccc(OCc4nn[nH]n4)cc3oc2=O)cc1OC	.	.	65	51	.	76	67	66	91	85	72
O=C(Oc1ccc(-c2cnc3ccccc3n2)cc1)c1cc([N+](=O)[O-])ccc1Cl	.	.	78	.	.	.	.	.	.	.	.
Cc1oc(/N=C/c2ccc(O)cc2O)c(C#N)c1C	.	.	.	.	.	57	81	82	94	56	.
CCOc1ccc(-c2ccc(SC)nn2)cc1	95	.	97	93	.	98	93	98	102	98	.
COc1ccc(N2C(=O)C3CCCN3C2=S)cc1 (stereo not given)	.	.	.	.	.	.	/	/	/	/	/
O=C(OCC(=O)N1CCN(c2ccccc2)CC1)c1ccncc1	/	.	.	.	.	.	/	/	/	/	/
COc1ccc(N(C)C(=O)Nc2ccc3c(c2)nnn3C)cc1	.	.	.	.	.	.	/	/	/	/	/
CC(=O)c1cccc(-c2ccc3c(=O)[nH]c(Nc4ccccc4)cc3c2)c1	.	.	95	97	.	99	95	97	95	97	.
COC(=O)COc1ccc2cc(-c3ccccc3)c(=O)oc2c1	.	.	.	.	.	55	.	.	.	.	.
NC(=O)C1CCN(C(=O)c2ccc3c(=O)n(Cc4ccco4)c(SCC(=O)c4ccc(F)cc4)nc3c2)CC1	.	/	.	.	/	.	/	/	/	/	/
O=C(NC1=NCCS1)c1ccccc1Cl	.	.	.	.	.	.	/	/	/	/	/
COc1ccc(-c2cc3ccc(O)cc3oc2=O)cc1	.	.	58	83	.	88	73	77	93	76	62
COc1ccc(C(=O)C2CCCN(C(=O)c3ccc4nccnc4c3)C2)c(C)c1 (stereo not given)	.	.	.	.	.	57	.	.	.	.	.
O=c1[nH]c(-c2ccccc2)cnc1-c1ccccc1	.	.	73.7	.	.	52.0	.	.	.	.	.
COC(=O)c1ccc(/C=C/c2nc3ccccc3c(=O)[nH]2)cc1	63	.	96	85	.	89	.	.	52	63	.
CC(C)n1cc(/C=N/Nc2ccc(C(=O)O)cc2)c2ccccc21	.	.	61.3	80.0	.	82.4	90.4	88.6	96.0	60.8	55.0
COc1cccc2cc(C(=O)OCC(=O)N3CC(C)OC(C)C3)c(=O)oc12 (stereo not given)	/	.	.	.	.	.	/	/	/	/	/
Cc1cccc(OCc2nc3ccccc3n2C)c1	.	.	.	.	.	.	/	/	/	/	/
